# Measured values: ChEMBL document CHEMBL3627671, “Novel derivatives of nitro-substituted salicylic acids: Synthesis, antimicrobial activity and cytotoxicity” (Bioorg Med Chem, 2015)
# pIC50: −log10 of the molar value.
# Legend:
# [1] = Selectivity index, ratio of CI50 for human HepG2 cells to MIC100 for Mycobacterium tuberculosis H37Rv 331/88
# [2] = system: Mycobacterium tuberculosis; assay: Antimycobacterial activity against Mycobacterium tuberculosis H37Rv 331/88 after 14 days; type: functional; settings: H37Rv 331/88, 336 h
# [3] = system: Enterococcus sp.; assay: Antibacterial activity against Enterococcus sp. J 14365/08 after 24 hrs by microdilution broth method; type: functional; settings: J 14365/08, 24 h
# Method in brief: (§1)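 Mueller-Hinton broth microdilution (modified M07-A07), pH 7.4 (±0.2). Compounds dissolved in DMSO, tested at final 500 to 0.49 µmol/L. Inoculum in sterile water matched to 0.5 McFarland. Incubated in the dark, humid atmosphere, 35 °C, read at 24 and 48 h visually and at 540 nm. MIC taken as ≥95% growth reduction (IC95) versus control.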
# [4] = system: Klebsiella pneumoniae; assay: Antibacterial activity against Klebsiella pneumoniae D 11750/08 after 48 hrs by microdilution broth method; type: functional; settings: D 11750/08, 48 h; method in brief: as §1
# [5] = system: Mycobacterium kansasii; assay: Antimycobacterial activity against Mycobacterium kansasii 6509/96 after 21 days; type: functional; settings: 6509/96, 504 h
# Method in brief: (§2)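 Šula's semisynthetic medium micromethod at 37 °C, read after 7, 14 and 21 days. The 1.0 McFarland suspension was diluted 10^-4. MIC determined. 6509/96 is a clinical isolate.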
# [6] = system: Pseudomonas aeruginosa; assay: Antibacterial activity against Pseudomonas aeruginosa CCM 1961 after 24 hrs by microdilution broth method; type: functional; settings: CCM 1961, 24 h; method in brief: as §1
# [7] = system: Staphylococcus epidermidis; assay: Antibacterial activity against Staphylococcus epidermidis H 6966/08 after 48 hrs by microdilution broth method; type: functional; settings: H 6966/08, 48 h; method in brief: as §1
# [8] = system: Candida albicans; assay: Antifungal activity against Candida albicans ATCC 44859 after 48 hrs by microdilution broth method; type: functional; settings: ATCC 44859, 48 h
# Method in brief: (§3)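 CLSI M27-A3 broth microdilution in RPMI 1640 with glutamine, buffered to pH 7.0 with MOPS; DMSO diluent. Yeast inoculum 5 × 10^3 ± 0.2 CFU/mL. Moulds grown on Sabouraud agar 3–10 days before spore harvest, final inoculum 0.5-5 × 10^4 CFU/mL, checked in a Bürker chamber. Incubated dark, humid, 35 °C, read at 24 and 48 h visually and at 540 nm. MIC taken as ≥80% (yeasts) or ≥50% (filamentous) growth reduction versus control.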
# [9] = system: Enterococcus sp.; assay: Antibacterial activity against Enterococcus sp. J 14365/08 after 48 hrs by microdilution broth method; type: functional; settings: J 14365/08, 48 h; method in brief: as §1
# [10] = system: Nakaseomyces glabratus; assay: Antifungal activity against Candida glabrata 20/I after 48 hrs by microdilution broth method; type: functional; method in brief: as §3
# [11] = system: Lichtheimia corymbifera; assay: Antifungal activity against Absidia corymbifera 272 after 48 hrs by microdilution broth method; type: functional; settings: Lichtheimia corymbifera, 272, 48 h; method in brief: as §3
# [12] = system: Mycobacterium kansasii; assay: Antimycobacterial activity against Mycobacterium kansasii 235/80 after 14 days; type: functional; settings: 235/80, 336 h; method in brief: as §2
# [13] = system: Pseudomonas aeruginosa; assay: Antibacterial activity against Pseudomonas aeruginosa CCM 1961 after 48 hrs by microdilution broth method; type: functional; settings: CCM 1961, 48 h; method in brief: as §1
# [14] = system: Mycobacterium kansasii; assay: Antimycobacterial activity against Mycobacterium kansasii 235/80 after 7 days; type: functional; settings: 235/80, 168 h; method in brief: as §2
# [15] = system: Pichia kudriavzevii; assay: Antifungal activity against Candida krusei E28 after 48 hrs by microdilution broth method; type: functional; settings: E28, 48 h; method in brief: as §3
# [16] = system: Pichia kudriavzevii; assay: Antifungal activity against Candida krusei E28 after 24 hrs by microdilution broth method; type: functional; settings: E28, 24 h; method in brief: as §3
# [17] = system: Klebsiella pneumoniae; assay: Antibacterial activity against Klebsiella pneumoniae D 11750/08 after 24 hrs by microdilution broth method; type: functional; settings: D 11750/08, 24 h; method in brief: as §1
# [18] = system: HepG2; assay: Cytotoxicity against human HepG2 cells after 24 hrs […]; type: cell-based; settings: HepG2, 24 h
# [19] = system: Escherichia coli; assay: Antibacterial activity against Escherichia coli CCM4517 after 48 hrs by microdilution broth method; type: functional; settings: CCM4517, 48 h; method in brief: as §1
# [20] = system: Klebsiella pneumoniae; assay: Antibacterial activity against ESBL-positive Klebsiella pneumoniae J 14368/08 after 24 hrs by microdilution broth method; type: functional; settings: J 14368/08, 24 h; method in brief: as §1
# [21] = system: Staphylococcus aureus; assay: Antibacterial activity against methicillin-resistant Staphylococcus aureus H 5996/08 after 48 hrs by microdilution broth method; type: functional; settings: H 5996/08, 48 h
# [22] = system: Klebsiella pneumoniae; assay: Antibacterial activity against ESBL-positive Klebsiella pneumoniae J 14368/08 after 48 hrs by microdilution broth method; type: functional; settings: J 14368/08, 48 h; method in brief: as §1
# [23] = system: Aspergillus fumigatus; assay: Antifungal activity against Aspergillus fumigatus 231 after 48 hrs by microdilution broth method; type: functional; settings: Aspergillus fumigatus, 231, 48 h; method in brief: as §3
# [24] = system: Staphylococcus aureus; assay: Antibacterial activity against Staphylococcus aureus CCM 4516/08 after 24 hrs by microdilution broth method; type: functional; settings: CCM 4516/08, 24 h
# [25] = system: Mycobacterium kansasii; assay: Antimycobacterial activity against Mycobacterium kansasii 235/80 after 21 days; type: functional; settings: 235/80, 504 h; method in brief: as §2
# [26] = system: Mycobacterium kansasii; assay: Antimycobacterial activity against Mycobacterium kansasii 6509/96 after 7 days; type: functional; settings: 6509/96, 168 h; method in brief: as §2
# [27] = system: Escherichia coli; assay: Antibacterial activity against Escherichia coli CCM4517 after 24 hrs by microdilution broth method; type: functional; settings: CCM4517, 24 h; method in brief: as §1
# [28] = system: Nakaseomyces glabratus; assay: Antifungal activity against Candida glabrata 20/I after 24 hrs by microdilution broth method; type: functional; method in brief: as §3
# [29] = system: Candida tropicalis; assay: Antifungal activity against Candida tropicalis 156 after 48 hrs by microdilution broth method; type: functional; settings: Candida tropicalis, 156, 48 h; method in brief: as §3
# [30] = system: Trichosporon asahii; assay: Antifungal activity against Trichosporon asahii 1188 after 24 hrs by microdilution broth method; type: functional; settings: Trichosporon asahii, 1188, 24 h; method in brief: as §3
# [31] = system: Mycobacterium kansasii; assay: Antimycobacterial activity against Mycobacterium kansasii 6509/96 after 14 days; type: functional; settings: 6509/96, 336 h; method in brief: as §2
# [32] = system: Trichophyton mentagrophytes; assay: Antifungal activity against Trichophyton mentagrophytes 445 after 48 hrs by microdilution broth method; type: functional; settings: Trichophyton mentagrophytes, 445, 48 h
# [33] = system: Candida albicans; assay: Antifungal activity against Candida albicans ATCC 44859 after 24 hrs by microdilution broth method; type: functional; settings: ATCC 44859, 24 h; method in brief: as §3
# [34] = system: Mycobacterium tuberculosis; assay: Antimycobacterial activity against Mycobacterium tuberculosis H37Rv 331/88 after 21 days; type: functional; settings: H37Rv 331/88, 504 h
# [35] = system: Trichosporon asahii; assay: Antifungal activity against Trichosporon asahii 1188 after 48 hrs by microdilution broth method; type: functional; settings: Trichosporon asahii, 1188, 48 h; method in brief: as §3
# [36] = system: Candida tropicalis; assay: Antifungal activity against Candida tropicalis 156 after 24 hrs by microdilution broth method; type: functional; settings: Candida tropicalis, 156, 24 h; method in brief: as §3
# [37] = system: Mycobacterium avium; assay: Antimycobacterial activity against Mycobacterium avium 330/80 after 14 days; type: functional; settings: 330/80, 336 h
# [38] = system: Mycobacterium avium; assay: Antimycobacterial activity against Mycobacterium avium 330/80 after 21 days; type: functional; settings: 330/80, 504 h
# [39] = system: Staphylococcus aureus; assay: Antibacterial activity against methicillin-resistant Staphylococcus aureus H 5996/08 after 24 hrs by microdilution broth method; type: functional; settings: H 5996/08, 24 h
# [40] = system: Aspergillus fumigatus; assay: Antifungal activity against Aspergillus fumigatus 231 after 24 hrs by microdilution broth method; type: functional; settings: Aspergillus fumigatus, 231, 24 h; method in brief: as §3
# [41] = system: Trichophyton mentagrophytes; assay: Antifungal activity against Trichophyton mentagrophytes 445 after 24 hrs by microdilution broth method; type: functional; settings: Trichophyton mentagrophytes, 445, 24 h
# [42] = system: Staphylococcus epidermidis; assay: Antibacterial activity against Staphylococcus epidermidis H 6966/08 after 24 hrs by microdilution broth method; type: functional; settings: H 6966/08, 24 h; method in brief: as §1
# [43] = system: Staphylococcus aureus; assay: Antibacterial activity against Staphylococcus aureus CCM 4516/08 after 48 hrs by microdilution broth method; type: functional; settings: CCM 4516/08, 48 h
# [44] = system: Lichtheimia corymbifera; assay: Antifungal activity against Absidia corymbifera 272 after 24 hrs by microdilution broth method; type: functional; settings: Lichtheimia corymbifera, 272, 24 h; method in brief: as §3
smiles,measurement,setting,value
O=C(Nc1ccc(Cl)c(Cl)c1)c1cc([N+](=O)[O-])ccc1O,Selectivity Index,[1],0.556
same,MIC,[2],8 µM
same,MIC,[3],125 µM
same,MIC,[4],> 500 µM
same,MIC,[5],32 µM
same,MIC,[6],> 500 µM
same,MIC,[7],62.5 µM
same,MIC,[8],> 500 µM
same,MIC,[9],125 µM
same,MIC,[10],> 500 µM
same,MIC,[11],> 500 µM
same,MIC,[12],32 µM
same,MIC,[13],> 500 µM
same,MIC,[14],16 µM
same,MIC,[15],> 500 µM
same,MIC,[16],> 500 µM
same,MIC,[17],> 500 µM
same,pIC50,[18],5.05
same,MIC,[19],> 500 µM
same,MIC,[20],> 500 µM
same,MIC,[21],31.2 µM
same,MIC,[22],> 500 µM
same,MIC,[23],> 500 µM
same,MIC,[24],31.2 µM
same,MIC,[25],32 µM
same,MIC,[26],32 µM
same,MIC,[27],> 500 µM
same,MIC,[28],> 500 µM
same,MIC,[29],> 500 µM
same,MIC,[30],> 500 µM
same,MIC,[31],32 µM
same,MIC,[32],250 µM
same,MIC,[33],> 500 µM
same,MIC,[34],16 µM
same,MIC,[35],> 500 µM
same,MIC,[36],> 500 µM
same,MIC,[37],125 µM
same,MIC,[38],125 µM
same,MIC,[39],31.2 µM
same,MIC,[40],> 500 µM
same,MIC,[41],250 µM
same,MIC,[42],62.5 µM
same,MIC,[43],31.2 µM
same,MIC,[44],> 500 µM
O=C(Nc1cccc(C(F)(F)F)c1)c1cc([N+](=O)[O-])ccc1O,Selectivity Index,[1],0.463
same,MIC,[2],8 µM
same,MIC,[3],> 500 µM
same,MIC,[4],> 500 µM
same,MIC,[5],62.5 µM
same,MIC,[6],> 500 µM
same,MIC,[7],31.2 µM
same,MIC,[8],> 500 µM
same,MIC,[9],> 500 µM
same,MIC,[10],> 500 µM
same,MIC,[11],500 µM
same,MIC,[12],32 µM
same,MIC,[13],> 500 µM
same,MIC,[14],16 µM
same,MIC,[15],> 500 µM
same,MIC,[16],> 500 µM
same,MIC,[17],> 500 µM
same,pIC50,[18],5.13
same,MIC,[19],> 500 µM
same,MIC,[20],> 500 µM
same,MIC,[21],31.2 µM
same,MIC,[22],> 500 µM
same,MIC,[23],500 µM
same,MIC,[24],31.2 µM
same,MIC,[25],62.5 µM
same,MIC,[26],32 µM
same,MIC,[27],> 500 µM
same,MIC,[28],> 500 µM
same,MIC,[29],> 500 µM
same,MIC,[30],500 µM
same,MIC,[31],62.5 µM
same,MIC,[32],500 µM
same,MIC,[33],> 500 µM
same,MIC,[34],16 µM
same,MIC,[35],500 µM
same,MIC,[36],> 500 µM
same,MIC,[37],125 µM
same,MIC,[38],125 µM
same,MIC,[39],31.2 µM
same,MIC,[40],500 µM
same,MIC,[41],500 µM
same,MIC,[42],31.2 µM
same,MIC,[43],31.2 µM
same,MIC,[44],500 µM
